Measurements as given in ChEMBL document CHEMBL1275331, “Discovery of a novel 5-HT(3) antagonist/5-HT(1A) agonist 3-amino-5,6,7,8-tetrahydro-2-{4-[4-(quinolin-2-yl)piperazin-1-yl]butyl}quinazolin-4(3H)-one (TZB-30878) as an orally bioavailable agent for irritable bowel syndrome” (J Med Chem, 2010).
Active and inactive are the calls of the source. No cut-off for these calls is given here.

Tests used:
Rattus norvegicus = assay: Reduction in wrap restraint stress-induced defecation in rat diarrhea-predominant irritable bowel syndrome model at 1 to 10 mg/kg, po administered 1 hr prior to induction of stress; assay type: functional, organism-based
Method in brief: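 Lightly anesthetized rats had upper bodies wrapped with adhesive tape, then returned to observation cages; feces counted 1 h after wrapping. Compound or vehicle given orally 1 h before restraint; unwrapped animals as normal group. n = 8 per group, mean (SD); Wilcoxon and nonparametric Dunnett's tests.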

[1] = target: Adrenergic receptor alpha-2 (Rattus norvegicus, UniProt P22086+P19328+P22909); assay: Inhibition of rat alpha2 adrenergic receptor
[2] = Displacement of [3H]GABA from rat cerebral cortex GABA(A) receptor; assay type: tissue-based
[3] = Drug level in Sprague-Dawley rat brain at 3 mg/kg, po after 2 hrs by HPLC analysis; assay type: ADME, organism-based; parameters: dose 3 mg/kg, route oral; settings: read-out: Drug uptake
Method in brief: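 Total compound concentration was measured in brain and blood at 2, 4 and 8 h after a single oral 3 mg/kg dose. Brain/blood ratio was also derived. Values are mean ± SD of three rats.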

IC50 [1]: > 100 nM
IC50 [2]: > 1000 nM
concentration at 2 h [3]: 160 nM
SMILES: Nn1c(CCCCN2CCN(c3ccc4ccccc4n3)CC2)nc2c(c1=O)CCCC2
inhibition (Rattus norvegicus): Active
